The text below walks through data of ChEMBL document CHEMBL5321226, “Structure-directed identification of pyridine-2-methylamine derivatives as MmpL3 inhibitors for use as antitubercular agents” (Eur J Med Chem, 2023).

Series [1] can be described thus: Cytotoxicity against African green monkey Vero cells assessed as reduction in cell viability incubated for 72 hrs by alamar blue staining based fluorescence microplate reader analysis. It is filed as toxicity. Conditions: African green monkey (Chlorocebus sabaeus). A digest of the protocol:
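Vero cell cytotoxicity was read out by Alamar Blue (MABA) and expressed as IC50. Other details follow earlier reports.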
On the technique in general: Alamar Blue is a resazurin reagent that responds to reducing activity.

Series [2] is described as follows: Metabolic stability in human liver microsomes assessed as half life and mesured upto 60 mins in presence of NADPH. It is filed as ADME, Microsome. The conditions noted are these: 1 h. A digest of the protocol:
(§1)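 Compounds were incubated with human liver microsomes for 60 min, with or without NADPH cofactor. Substrate concentration after 60 min was normalized to the time-zero concentration to give % remaining. Half-life was derived from the incubations, and intrinsic clearance was calculated as CLint(mic) = 0.693/half-life/mg microsomal protein per mL.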
Background: Liver microsomes are a subcellular fraction often used to study metabolism.

Series [3] can be described thus: Metabolic stability in human liver microsomes assessed as parent compound remaining and mesured after 60 mins in presence of NADPH. It counts as ADME, Microsome. The conditions noted are these: read-out: Stability. In outline: as §1
Series [4] addresses Voltage-gated inwardly rectifying potassium channel KCNH2 (Homo sapiens, UniProt Q12809). The series can be described thus: Inhibition of human ERG at 10 uM by patch-clamp electrophysiology assay. It is filed as toxicity. A digest of the protocol: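 hERG K+ channel current was measured by manual patch-clamp electrophysiology with the test compound at 10 μM. […] The inhibition rate is the average of three individual measurements.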

The nature of series [5]: Metabolic stability in human liver microsomes assessed as intrinsic clearance and mesured upto 60 mins in presence of NADPH. It counts as ADME, Microsome. The conditions noted are these: 1 h.
A short description of series [6]: Metabolic stability in human liver microsomes assessed as parent compound remaining and mesured after 60 mins in absence of NADPH. It is filed as ADME, Microsome. The conditions noted are these: 1 h.
The subject of series [7] is Mycobacterium tuberculosis. Kind of series: Antimycobacterial activity against drug susceptible Mycobacterium tuberculosis V4207 assessed as bacterial growth inhibition incubated for 7 to 14 days by MABA assay. It is filed as functional. Conditions: time 7-14 day.
The mark [8] stands for this setting: Mycobacterium tuberculosis, V4207, read-out: MIC90.

Molecules are shown by their SMILES. In brackets after ≈: the same amount, converted by molar mass. Bounds are passed on as bounds.

Voltage-gated inwardly rectifying potassium channel KCNH2, sequence (Q12809 whole entry): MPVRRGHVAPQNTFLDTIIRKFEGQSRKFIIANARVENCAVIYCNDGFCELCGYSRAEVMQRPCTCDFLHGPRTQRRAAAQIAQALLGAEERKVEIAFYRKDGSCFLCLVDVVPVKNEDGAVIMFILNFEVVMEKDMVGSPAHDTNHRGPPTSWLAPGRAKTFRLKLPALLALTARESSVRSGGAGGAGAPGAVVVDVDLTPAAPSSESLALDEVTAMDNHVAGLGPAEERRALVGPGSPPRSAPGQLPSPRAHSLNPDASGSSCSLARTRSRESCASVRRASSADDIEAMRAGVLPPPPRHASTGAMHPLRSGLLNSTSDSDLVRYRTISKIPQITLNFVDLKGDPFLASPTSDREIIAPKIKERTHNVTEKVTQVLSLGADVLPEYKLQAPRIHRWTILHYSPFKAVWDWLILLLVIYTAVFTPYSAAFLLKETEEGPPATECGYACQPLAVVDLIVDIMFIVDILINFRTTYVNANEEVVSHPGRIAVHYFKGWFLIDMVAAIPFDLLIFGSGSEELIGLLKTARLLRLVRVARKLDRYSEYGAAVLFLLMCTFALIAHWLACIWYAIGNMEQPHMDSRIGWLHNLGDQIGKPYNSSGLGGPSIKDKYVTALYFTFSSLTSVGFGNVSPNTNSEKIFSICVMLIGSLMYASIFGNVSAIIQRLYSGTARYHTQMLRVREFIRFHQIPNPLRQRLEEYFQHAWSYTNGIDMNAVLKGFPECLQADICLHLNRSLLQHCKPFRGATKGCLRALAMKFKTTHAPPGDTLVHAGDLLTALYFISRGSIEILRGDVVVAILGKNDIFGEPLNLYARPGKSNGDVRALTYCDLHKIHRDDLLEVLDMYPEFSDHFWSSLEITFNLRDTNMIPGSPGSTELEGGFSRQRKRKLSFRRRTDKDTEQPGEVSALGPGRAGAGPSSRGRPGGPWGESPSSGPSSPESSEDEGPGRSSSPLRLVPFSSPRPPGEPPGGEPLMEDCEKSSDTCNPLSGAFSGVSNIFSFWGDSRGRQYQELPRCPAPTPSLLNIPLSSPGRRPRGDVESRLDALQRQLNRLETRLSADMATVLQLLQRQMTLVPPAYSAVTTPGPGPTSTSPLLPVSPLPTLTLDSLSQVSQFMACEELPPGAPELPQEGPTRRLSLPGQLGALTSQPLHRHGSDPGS

Broadly, the IC50 is the concentration at which inhibition is half-maximal. In the case of `CC(C)c1ccc(-c2cncc(CN3CC[Si](C)(C)CC3)c2)cc1`, in series [1], the IC50 at 72 h is no less than 32 µg/mL.
On the same count and under the same terms, for `CC(C)c1ccc(-c2ccnc(CN3CCC4(CC3)OCCCO4)c2)cc1` the value was no less than 32 µg/mL.
Still for that read-out and setting: the figure for `CC(C)c1ccc(-c2ccnc(CNC3CCCCCCC3)c2)cc1` is 16 µg/mL (≈ 47.5 µM); for `c1ccc(-c2ccc(-c3ccnc(CN4CCC5(CCCCC5)CC4)c3)cc2)cc1` it is no less than 32 µg/mL; for `C[Si]1(C)CCN(Cc2cc(-c3ccc(C4CCCCC4)cc3)ccn2)CC1` it is no less than 32 µg/mL.
In the case of `c1ccc(-c2ccc(-c3ccnc(CN4CCC5(CCCC5)CC4)c3)cc2)cc1`, the t1/2 in series [2] is listed as 49.5 min. For the same compound, the remaining at 1 h in series [3] is 43.1%. Further, in series [1], the IC50 at 72 h is 16 µg/mL (≈ 41.8 µM). Besides, in series [4], the “inhibition (INH)” value came to 52.7%. Besides, the CLH in series [5] amounted to 28 µL/min/mg. For the same compound, the Stability entry in series [6] was “Stable”.
As to `CC(C)Cc1ccc(-c2ccnc(CN3CC[Si](C)(C)CC3)c2)cc1`, the IC50 at 72 h in series [1] is no less than 32 µg/mL.
As for `c1cc(-c2ccc(-c3ccoc3)cc2)cc(CN2CCC3(CCCC3)CC2)n1`, the t1/2 in series [2] was 1.8 min. In series [3], the remaining at 1 h worked out at 0.2%. Besides, the CLH in series [5] is 758 µL/min/mg. For the same compound, in series [6], the Stability entry is on record as “Stable”.
For `CC(C)Cc1ccc(-c2ccnc(CN3CCC(C)CC3)c2)cc1`, the concentration for half-maximal inhibition (IC50) at 72 h in series [1] was no less than 32 µg/mL.
Turning to `CC(C)c1ccc(-c2ccnc(CNC3CCCCCC3)c2)cc1`, in series [1], the IC50 at 72 h was determined as 16 µg/mL (≈ 49.6 µM).
Still for that read-out and setting: for `CC(C)c1ccc(-c2ccnc(CNC34CC5CC(CC(C5)C3)C4)c2)cc1` the value was 16 µg/mL (≈ 44.4 µM).
Take `CC(C)(C)c1ccc(-c2ccnc(CN3CC[Si](C)(C)CC3)c2)cc1`: the IC50 at 72 h in series [1] stood at 16 µg/mL (≈ 45.4 µM).
The same measure, in the same setting: the figure for `Cc1ccc(-c2ccc(-c3ccnc(CN4CCC5(CCCC5)CC4)c3)cc2)cc1` is no less than 32 µg/mL.
For the compound `CC(C)c1ccc(-c2ccnc(CN3CCC4(CCCC4)CC3)c2)cc1`, the t1/2 in series [2] is listed as 11.3 min. In addition, the remaining at 1 h in series [3] stood at 1.5%. Further, the CLH in series [5] is 122.9 µL/min/mg. Besides, the Stability entry in series [6] was “Stable”.
Turning to `Clc1ccc(-c2ccc(-c3ccnc(CN4CCC5(CCCC5)CC4)c3)cc2)cc1`, the IC50 at 72 h in series [1] is no less than 32 µg/mL.
On to `CC(C)c1ccc(-c2nc(CN3CC[Si](C)(C)CC3)co2)cc1`, for which the 50% inhibitory concentration (IC50) at 72 h in series [1] was no less than 32 µg/mL.
Same read-out and setting: for `CC(C)c1ccc(-c2ccnc(CNC3C4CC5CC(C4)CC3C5)c2)cc1` (stereo not drawn) the value was no less than 32 µg/mL; for `CC(C)c1ccc(-c2ccnc(CN3CC[Si](C)(C)CC3)c2)cc1`, no less than 32 µg/mL.
On the same count and under the same terms, for `C[Si]1(C)CCN(Cc2cc(-c3ccc(-c4ccccc4)cc3)ccn2)CC1` the value was no less than 32 µg/mL.
Take `O=C(O)Cc1ccccc1Nc1c(Cl)cccc1Cl` [DICLOFENAC]: the Stability entry in series [6] is “Stable”.
What is called MIC90 is an inhibitory concentration at the 90% level, which refers to growth in some studies and to a panel of isolates in others. Consider `NNC(=O)c1ccncc1` [ISONIAZID], for which the MIC90 in series [7] is 0.04 µg/mL (≈ 0.292 µM).
In the case of `NC[C@H]1O[C@H](O[C@H]2[C@H](O)[C@@H](O[C@H]3O[C@H](CO)[C@@H](O)[C@H](N)[C@H]3O)[C@H](N)C[C@@H]2N)[C@H](O)[C@@H](O)[C@@H]1O` [KANAMYCIN], the MIC90 in series [7] (setting [8]) was determined as 2 µg/mL (≈ 4.13 µM).
With `C[C@H]1COc2c(N3CCN(C)CC3)c(F)cc3c(=O)c(C(=O)O)cn1c23` [LEVOFLOXACIN ANHYDROUS], the MIC90 in series [7] (setting [8]) stood at 0.125 µg/mL (≈ 0.346 µM).
For the compound `CC1COc2c(N3CCN(C)CC3)c(F)cc3c(=O)c(C(=O)O)cn1c23` (stereo not drawn) [OFLOXACIN], the MIC90 in series [7] (setting [8]) amounted to 0.5 µg/mL (≈ 1.38 µM).
Still for that read-out and setting: the figure for `CO[C@H]1/C=C/O[C@@]2(C)Oc3c(C)c(O)c4c(O)c(c(/C=N/N5CCN(C)CC5)c(O)c4c3C2=O)NC(=O)/C(C)=C\C=C\[C@H](C)[C@H](O)[C@@H](C)[C@@H](O)[C@@H](C)[C@H](OC(C)=O)[C@@H]1C` [RIFAMPIN] is 0.063 µg/mL (≈ 0.0766 µM).
As to `C[C@]12CC[C@H]3[C@@H](CCC4=CC(=O)CC[C@@]43C)[C@@H]1CC[C@@H]2O` [TESTOSTERONE], in series [3], the remaining at 1 h is 3.9%. For the same compound, the Stability result in series [6] was “Stable”.
